The values that follow come from publication PMC5525105 (ACS Chemical Biology, 2017).

In one data set the target is T1, wild-type GBA (Homo sapiens, UniProt P04062).
T1 sequence (P04062 40-536): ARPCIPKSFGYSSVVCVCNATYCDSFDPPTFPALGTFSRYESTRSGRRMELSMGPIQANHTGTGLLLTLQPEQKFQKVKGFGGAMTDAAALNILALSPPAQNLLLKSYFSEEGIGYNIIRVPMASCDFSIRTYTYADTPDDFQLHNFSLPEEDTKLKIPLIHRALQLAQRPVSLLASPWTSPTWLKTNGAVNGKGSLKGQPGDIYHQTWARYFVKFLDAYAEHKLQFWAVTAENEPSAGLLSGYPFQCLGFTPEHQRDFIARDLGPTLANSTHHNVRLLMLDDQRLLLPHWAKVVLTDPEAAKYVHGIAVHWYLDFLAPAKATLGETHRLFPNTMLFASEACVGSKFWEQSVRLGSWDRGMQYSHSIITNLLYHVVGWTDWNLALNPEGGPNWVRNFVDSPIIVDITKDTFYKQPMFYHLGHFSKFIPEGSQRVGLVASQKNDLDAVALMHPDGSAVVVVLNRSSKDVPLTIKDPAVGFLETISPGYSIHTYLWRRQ
The data set is described as follows: In situ stabilization of GBA in wild-type fibroblasts. The format is cell-based. Particulars: wild-type cells, 100 nM ABP 5 or 100 μM leupeptin, up to 12 days. In outline: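 Confluent wild-type skin fibroblasts were cultured 0–12 days with 100 nM red β-epoxide probe, 100 μM leupeptin, or both, with medium refreshed […]. Lysates were made in pH 6.5 phosphate/Triton with protease inhibitors. Without in situ probe, 10 μg protein was labeled 1 h at 37 °C with 100 nM green probe at pH 5.2. Analysis was SDS-PAGE fluorescence, Coomassie staining and anti-GBA (8E4) western blot, then densitometry.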

Data set [1] concerns the target T2, rGBA (Homo sapiens, UniProt P04062, R534H).
T2 sequence (P04062 40-536 R534H): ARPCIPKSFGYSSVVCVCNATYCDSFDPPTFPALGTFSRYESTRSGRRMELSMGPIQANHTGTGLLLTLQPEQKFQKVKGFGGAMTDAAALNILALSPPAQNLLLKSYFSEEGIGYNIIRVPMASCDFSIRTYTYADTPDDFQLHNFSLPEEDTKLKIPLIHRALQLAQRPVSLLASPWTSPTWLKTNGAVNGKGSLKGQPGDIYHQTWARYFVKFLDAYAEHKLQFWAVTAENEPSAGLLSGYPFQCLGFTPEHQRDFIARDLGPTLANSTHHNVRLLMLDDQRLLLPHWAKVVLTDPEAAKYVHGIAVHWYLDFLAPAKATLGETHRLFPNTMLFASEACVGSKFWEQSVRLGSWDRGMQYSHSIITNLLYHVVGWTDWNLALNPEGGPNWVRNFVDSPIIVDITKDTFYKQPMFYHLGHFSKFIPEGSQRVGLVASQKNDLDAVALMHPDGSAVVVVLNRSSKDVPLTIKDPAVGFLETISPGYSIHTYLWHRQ
The data set is described as follows: Thermal stability of rGBA by tryptophan fluorescence decay. The format is binding.

In another data set the test system is GBA. Conditions: neutral pH; cited from earlier work.
Data set [2] has as its target T2, rGBA. The data set is described as follows: Limited proteolysis of rGBA with trypsin. Conditions: for rGBA remaining intact after tryptic digestion: 90 min of incubation with trypsin.
The subject of a further data set is wild-type and N370S GBA. The data set is described as follows: In situ treatment of fibroblasts with IFG 1 or fluoro 3 for 12 days. The format is cell-based, human. Conditions: wild-type and homozygous N370S GBA fibroblasts.
The test system of another data set is GBA L444P mutant. Conditions: mice, oral administration; cited from earlier work.
Data set [3] in a line: Time-dependent decay of rGBA activity at 37 °C. The data set is classed as physicochemical.
Data set [4] deals with T2, rGBA. Put plainly: Tryptophan emission fluorescence spectra of rGBA. Conditions: λEX 295 nm, pH 7.4, free or in complex with inhibitor.
The nature of data set [5]: Thermal unfolding of free rGBA by circular dichroism. The format is physicochemical. Particulars: circular dichroism 222 nm.

Consider `CC(=O)N[C@@H](CC(C)C)C(=O)N[C@@H](CC(C)C)C(=O)N[C@H](C=O)CCCNC(=N)N` [leupeptin], for which, at wild-type GBA, the “stabilization of GBA” value is recorded as “about 3 fold”.

As to `OC[C@H]1CNC[C@@H](O)[C@@H]1O` [IFG 1, isofagomine], the “increase of Tm of rGBA” value at rGBA [1] (pH 5.2, saturating inhibitor concentration) was “+5.6 °C”. Also, the “increase in thermal stability of GBA” value in the data set on GBA is 8.7 °C. Besides, the “rGBA remaining intact after tryptic digestion” value on rGBA [2] turned out to be 50%. The “concentration at which stabilizing effect became evident” value in the data set with wild-type and N370S GBA is “greater than 10 μM”. Also, the “concentration of maximal stabilizing effect” value in the data set on wild-type and N370S GBA (highest concentration tested) is 100 µM. Moreover, in the data set with GBA L444P mutant, the “increase of GBA L444P mutant activity” value is on record as “up to 5 fold”.

B1: rGBA: purified recombinant glucocerebrosidase (imiglucerase) from Genzyme (protein, UniProt P04062 40-536, looked up, variant R495H)
Lysosomal acid …: ARPCIPKSFGYSSVVCVCNATYCDSFDPPTFPALGTFSRYESTRSGRRMELSMGPIQANHTGTGLLLTLQPEQKFQKVKGFGGAMTDAAALNILALSPPAQNLLLKSYFSEEGIGYNIIRVPMASCDFSIRTYTYADTPDDFQLHNFSLPEEDTKLKIPLIHRALQLAQRPVSLLASPWTSPTWLKTNGAVNGKGSLKGQPGDIYHQTWARYFVKFLDAYAEHKLQFWAVTAENEPSAGLLSGYPFQCLGFTPEHQRDFIARDLGPTLANSTHHNVRLLMLDDQRLLLPHWAKVVLTDPEAAKYVHGIAVHWYLDFLAPAKATLGETHRLFPNTMLFASEACVGSKFWEQSVRLGSWDRGMQYSHSIITNLLYHVVGWTDWNLALNPEGGPNWVRNFVDSPIIVDITKDTFYKQPMFYHLGHFSKFIPEGSQRVGLVASQKNDLDAVALMHPDGSAVVVVLNRSSKDVPLTIKDPAVGFLETISPGYSIHTYLWHRQ
modifications: imiglucerase
As for B1, the “Tm of rGBA” value with rGBA [1] (pH 5.2, no inhibitor) stood at 55.2 °C. Also, in data set [3] (pH 5.2, 37 °C), the “activity of rGBA over time” value is “preserved”. The “half-life of rGBA activity” value in data set [3] (pH 7.4, 37 °C, residual activity measured at pH 5.2) worked out at 30 min. Besides, the “maximum emission of rGBA tryptophan fluorescence” value with rGBA [4] amounted to 336.5 nm. Besides, the “rGBA remaining intact after tryptic digestion” value with rGBA [2] is reported as around 10%. The “sensitivity of rGBA to tryptic digestion over 90 min” value with rGBA [2] (pH 5.2, trypsin/rGBA 1/10 (w/w)) is recorded as “shows resistance to tryptic digestion”. In the data set with rGBA [2] (pH 7.4, trypsin/rGBA 1/10 (w/w)), the “rGBA degraded by trypsin within 60 min” value was “about 40%”. The figures for the “apparent Tm” value in data set [5] (pH 5.2) and in data set [5] (pH 7.4) were 61 °C and 57 °C, respectively.
